Experiment: Binding affinity to immobilized HIV1 YU2 gp120 by surface plasmon resonance method
Design: species or system Human immunodeficiency virus 1
Summary of the method: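 YU2 gp120 (Drosophila S2-expressed, F105-affinity purified) amine-coupled to CM5 chip (~4000 RU); peptides in PBS injected at 15 μL/min, 5 min association, 5 min dissociation. Buffer and anti-IL5Rα 2B6R control-surface responses subtracted; kinetic constants fitted in BIAevaluation.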

First: CC[C@H](C)[C@H](NC(=O)[C@@H](N)CCCNC(=N)N)C(=O)N[C@@H](CC(N)=O)C(=O)N[C@@H](CC(N)=O)C(=O)N[C@H](C(=O)N1C[C@@H](n2cc(-c3ccccc3OC)nn2)C[C@H]1C(=O)N[C@@H](Cc1c[nH]c2ccccc12)C(=O)N[C@@H](CO)C(=O)N[C@@H](CCC(=O)O)C(=O)N[C@@H](C)C(=O)N[C@@H](CCSC)C(=O)N[C@@H](CCSC)C(=O)O)[C@@H](C)CC
Second: CC[C@H](C)[C@H](NC(=O)[C@@H](N)CCCNC(=N)N)C(=O)N[C@@H](CC(N)=O)C(=O)N[C@@H](CC(N)=O)C(=O)N[C@H](C(=O)N1C[C@@H](n2cc(-c3ccccc3C)nn2)C[C@H]1C(=O)N[C@@H](Cc1c[nH]c2ccccc12)C(=O)N[C@@H](CO)C(=O)N[C@@H](CCC(=O)O)C(=O)N[C@@H](C)C(=O)N[C@@H](CCSC)C(=O)N[C@@H](CCSC)C(=O)O)[C@@H](C)CC
The Kd of the first is 110-fold higher: 14 µM for the first, 0.128 µM for the second. The second binds more tightly here.

Compared with `CC[C@H](C)[C@H](NC(=O)[C@@H](N)CCCNC(=N)N)C(=O)N[C@@H](CC(N)=O)C(=O)N[C@@H](CC(N)=O)C(=O)N[C@H](C(=O)N1C[C@@H](n2cc(-c3ccc(F)cc3)nn2)C[C@H]1C(=O)N[C@@H](Cc1c[nH]c2ccccc12)C(=O)N[C@@H](CO)C(=O)N[C@@H](CCC(=O)O)C(=O)N[C@@H](C)C(=O)N[C@@H](CCSC)C(=O)N[C@@H](CCSC)C(=O)O)[C@@H](C)CC`, `CC[C@H](C)[C@H](NC(=O)[C@@H](N)CCCNC(=N)N)C(=O)N[C@@H](CC(N)=O)C(=O)N[C@@H](CC(N)=O)C(=O)N[C@H](C(=O)N1C[C@@H](n2cc(-c3ccc(N)cc3)nn2)C[C@H]1C(=O)N[C@@H](Cc1c[nH]c2ccccc12)C(=O)N[C@@H](CO)C(=O)N[C@@H](CCC(=O)O)C(=O)N[C@@H](C)C(=O)N[C@@H](CCSC)C(=O)N[C@@H](CCSC)C(=O)O)[C@@H](C)CC` is 4.8-fold higher in Kd: 0.091 µM for the first, 0.437 µM for the second.

First: CC[C@H](C)[C@H](NC(=O)[C@@H](N)CCCNC(=N)N)C(=O)N[C@@H](CC(N)=O)C(=O)N[C@@H](CC(N)=O)C(=O)N[C@H](C(=O)N1C[C@H](n2cc(-c3ccccc3)nn2)C[C@H]1C(=O)N[C@@H](Cc1c[nH]c2ccccc12)C(=O)N[C@@H](CO)C(=O)N[C@@H](CCC(=O)O)C(=O)N[C@@H](C)C(=O)N[C@@H](CCSC)C(=O)N[C@@H](CCSC)C(=O)O)[C@@H](C)CC
Second: CC[C@H](C)[C@H](NC(=O)[C@@H](N)CCCNC(=N)N)C(=O)N[C@@H](CC(N)=O)C(=O)N[C@@H](CC(N)=O)C(=O)N[C@H](C(=O)N1C[C@@H](n2cc(-c3cccc(C)c3)nn2)C[C@H]1C(=O)N[C@@H](Cc1c[nH]c2ccccc12)C(=O)N[C@@H](CO)C(=O)N[C@@H](CCC(=O)O)C(=O)N[C@@H](C)C(=O)N[C@@H](CCSC)C(=O)N[C@@H](CCSC)C(=O)O)[C@@H](C)CC
The Kd of the first is 33-fold higher: 2.7 µM for the first, 0.083 µM for the second.

First: CC[C@H](C)[C@H](NC(=O)[C@@H](N)CCCNC(=N)N)C(=O)N[C@@H](CC(N)=O)C(=O)N[C@@H](CC(N)=O)C(=O)N[C@H](C(=O)N1C[C@@H](n2cc(-c3ccccc3CO)nn2)C[C@H]1C(=O)N[C@@H](Cc1c[nH]c2ccccc12)C(=O)N[C@@H](CO)C(=O)N[C@@H](CCC(=O)O)C(=O)N[C@@H](C)C(=O)N[C@@H](CCSC)C(=O)N[C@@H](CCSC)C(=O)O)[C@@H](C)CC
Second: CC[C@H](C)[C@H](NC(=O)[C@@H](N)CCCNC(=N)N)C(=O)N[C@@H](CC(N)=O)C(=O)N[C@@H](CC(N)=O)C(=O)N[C@H](C(=O)N1C[C@@H](n2cc(-c3ccccc3N)nn2)C[C@H]1C(=O)N[C@@H](Cc1c[nH]c2ccccc12)C(=O)N[C@@H](CO)C(=O)N[C@@H](CCC(=O)O)C(=O)N[C@@H](C)C(=O)N[C@@H](CCSC)C(=O)N[C@@H](CCSC)C(=O)O)[C@@H](C)CC
The Kd of the first is 13-fold lower: 1.93 µM for the first, 25 µM for the second.

Compared with `CC[C@H](C)[C@H](NC(=O)[C@@H](N)CCCNC(=N)N)C(=O)N[C@@H](CC(N)=O)C(=O)N[C@@H](CC(N)=O)C(=O)N[C@H](C(=O)N1C[C@@H](n2cc(-c3ccc(OC)cc3)nn2)C[C@H]1C(=O)N[C@@H](Cc1c[nH]c2ccccc12)C(=O)N[C@@H](CO)C(=O)N[C@@H](CCC(=O)O)C(=O)N[C@@H](C)C(=O)N[C@@H](CCSC)C(=O)N[C@@H](CCSC)C(=O)O)[C@@H](C)CC`, `CC[C@H](C)[C@H](NC(=O)[C@@H](N)CCCNC(=N)N)C(=O)N[C@@H](CC(N)=O)C(=O)N[C@@H](CC(N)=O)C(=O)N[C@H](C(=O)N1C[C@@H](n2cc(-c3ccc(F)c(C)c3)nn2)C[C@H]1C(=O)N[C@@H](Cc1c[nH]c2ccccc12)C(=O)N[C@@H](CO)C(=O)N[C@@H](CCC(=O)O)C(=O)N[C@@H](C)C(=O)N[C@@H](CCSC)C(=O)N[C@@H](CCSC)C(=O)O)[C@@H](C)CC` is 4.1-fold lower in Kd: 0.154 µM for the first, 0.038 µM for the second. The second binds more tightly here.

Going from `CC[C@H](C)[C@H](NC(=O)[C@@H](N)CCCNC(=N)N)C(=O)N[C@@H](CC(N)=O)C(=O)N[C@@H](CC(N)=O)C(=O)N[C@H](C(=O)N1C[C@@H](n2cc(Cn3nnc4ccccc43)nn2)C[C@H]1C(=O)N[C@@H](Cc1c[nH]c2ccccc12)C(=O)N[C@@H](CO)C(=O)N[C@@H](CCC(=O)O)C(=O)N[C@@H](C)C(=O)N[C@@H](CCSC)C(=O)N[C@@H](CCSC)C(=O)O)[C@@H](C)CC` to `CC[C@H](C)[C@H](NC(=O)[C@@H](N)CCCNC(=N)N)C(=O)N[C@@H](CC(N)=O)C(=O)N[C@@H](CC(N)=O)C(=O)N[C@H](C(=O)N1C[C@@H](n2cc(CSc3ccccc3)nn2)C[C@H]1C(=O)N[C@@H](Cc1c[nH]c2ccccc12)C(=O)N[C@@H](CO)C(=O)N[C@@H](CCC(=O)O)C(=O)N[C@@H](C)C(=O)N[C@@H](CCSC)C(=O)N[C@@H](CCSC)C(=O)O)[C@@H](C)CC`, the Kd falls from 0.388 µM to 0.115 µM (3.4-fold).

Going from `CC[C@H](C)[C@H](NC(=O)[C@@H](N)CCCNC(=N)N)C(=O)N[C@@H](CC(N)=O)C(=O)N[C@@H](CC(N)=O)C(=O)N[C@H](C(=O)N1C[C@@H](n2cc(-c3cccc4ccccc34)nn2)C[C@H]1C(=O)N[C@@H](Cc1c[nH]c2ccccc12)C(=O)N[C@@H](CO)C(=O)N[C@@H](CCC(=O)O)C(=O)N[C@@H](C)C(=O)N[C@@H](CCSC)C(=O)N[C@@H](CCSC)C(=O)O)[C@@H](C)CC` to `CC[C@H](C)[C@H](NC(=O)[C@@H](N)CCCNC(=N)N)C(=O)N[C@@H](CC(N)=O)C(=O)N[C@@H](CC(N)=O)C(=O)N[C@H](C(=O)N1C[C@@H](n2cc(-c3cc(C)ccc3C)nn2)C[C@H]1C(=O)N[C@@H](Cc1c[nH]c2ccccc12)C(=O)N[C@@H](CO)C(=O)N[C@@H](CCC(=O)O)C(=O)N[C@@H](C)C(=O)N[C@@H](CCSC)C(=O)N[C@@H](CCSC)C(=O)O)[C@@H](C)CC`, the Kd rises from 0.054 µM to 0.741 µM (14-fold).

Going from `CC[C@H](C)[C@H](NC(=O)[C@@H](N)CCCNC(=N)N)C(=O)N[C@@H](CC(N)=O)C(=O)N[C@@H](CC(N)=O)C(=O)N[C@H](C(=O)N1C[C@@H](n2cc(C3=CCCCC3)nn2)C[C@H]1C(=O)N[C@@H](Cc1c[nH]c2ccccc12)C(=O)N[C@@H](CO)C(=O)N[C@@H](CCC(=O)O)C(=O)N[C@@H](C)C(=O)N[C@@H](CCSC)C(=O)N[C@@H](CCSC)C(=O)O)[C@@H](C)CC` to `CC[C@H](C)[C@H](NC(=O)[C@@H](N)CCCNC(=N)N)C(=O)N[C@@H](CC(N)=O)C(=O)N[C@@H](CC(N)=O)C(=O)N[C@H](C(=O)N1C[C@@H](n2cc(-c3cc(C)c(C)cc3C)nn2)C[C@H]1C(=O)N[C@@H](Cc1c[nH]c2ccccc12)C(=O)N[C@@H](CO)C(=O)N[C@@H](CCC(=O)O)C(=O)N[C@@H](C)C(=O)N[C@@H](CCSC)C(=O)N[C@@H](CCSC)C(=O)O)[C@@H](C)CC`, the Kd rises from 0.098 µM to 0.16 µM (1.6-fold).

From ChEMBL document CHEMBL1150247, “Structural determinants for affinity enhancement of a dual antagonist peptide entry inhibitor of human immunodeficiency virus type-1” (J Med Chem, 2008)
